Screens: PubChem BioAssay, The Scripps Research Institute Molecular Screening Center
Shown are actives, neighbours in structure and some others; about 3.1% of the full set was active somewhere.
OX1R antag-1 = antagonists of human orexin 1 receptor (OX1R) | Orexin/Hypocretin receptor type 1 (Homo sapiens), O43613 | OX1R-expressing cells, FRET antagonist read-out | inhibition, % at 6.6 µM | 1.8% of 330,000 active; in the data active = inhibition mostly above about 38%, no sharp cut-off; inactive = mostly below about 40%
Target sequence (O43613 whole entry, looked up): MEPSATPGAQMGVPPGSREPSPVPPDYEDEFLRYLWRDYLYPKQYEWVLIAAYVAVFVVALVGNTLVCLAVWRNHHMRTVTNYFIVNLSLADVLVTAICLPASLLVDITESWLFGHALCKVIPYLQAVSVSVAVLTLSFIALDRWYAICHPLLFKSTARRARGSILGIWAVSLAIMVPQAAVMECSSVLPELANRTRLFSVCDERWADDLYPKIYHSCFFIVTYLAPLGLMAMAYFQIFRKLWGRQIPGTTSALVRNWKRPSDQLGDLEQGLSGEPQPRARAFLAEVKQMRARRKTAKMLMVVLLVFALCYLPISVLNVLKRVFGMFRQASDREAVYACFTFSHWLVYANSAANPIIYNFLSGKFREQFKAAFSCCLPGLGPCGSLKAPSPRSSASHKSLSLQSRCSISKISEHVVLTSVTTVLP
GalR3 antagonist = GalR3 antagonists in HEK293 cells, primary screen, cell-based, fluorescence readout; Galanin receptor type 3 (Homo sapiens), O60755; HEK293 GalR3-CNG cAMP membrane potential fluorescence; galR3 body fused to GalR1 C-terminus; inhibition, % at 3 µM; 0.44% of 360,000 active; AID 651719, 2012;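 active = inhibition above the screen-wide average plus 3 SD, cut at about 13% in these data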;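 also: forskolin and galanin both at EC90 stimulate the cells; cAMP rise reported by CNG channel membrane potential dye signal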
Target sequence (O60755 1-299 limits assumed): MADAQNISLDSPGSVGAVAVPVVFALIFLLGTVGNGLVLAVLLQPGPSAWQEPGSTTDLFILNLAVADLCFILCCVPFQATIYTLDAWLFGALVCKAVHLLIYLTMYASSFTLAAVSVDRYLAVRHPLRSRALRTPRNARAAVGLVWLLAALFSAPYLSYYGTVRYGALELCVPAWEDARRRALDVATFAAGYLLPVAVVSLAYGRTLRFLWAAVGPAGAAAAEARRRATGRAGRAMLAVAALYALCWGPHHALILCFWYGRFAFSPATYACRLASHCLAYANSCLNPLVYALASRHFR
CHO parental Ca = ATP-evoked calcium signal inhibitors, parental CHO, primary screen, counter-screen for OX1R antagonist project, cell-based, fluorescence, Fluo-8 calcium dye; parental CHO-K1, ATP-induced calcium, Fluo-8 fluorescence; 0.63% of 330,000 active; inhibition, % at 5.6 µM;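 active = inhibition above that plate's mean sample inhibition plus 3 SD, cut at about 26% in these data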
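Test system: untransfected parental CHO cell line. Compound: one dose, 5.6 µM nominal. Detection: intracellular calcium via Fluo-8 no-wash fluorescent dye. Measure: % inhibition. Benchmarks: ATP-challenged DMSO wells low, unchallenged DMSO wells high.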
GPR7 antag = GPR7 receptor antagonists, primary screen, cell-based, fluorescence, single concentration; Neuropeptides B/W receptor type 1 (Homo sapiens), P48145; GPR7-expressing cells, fluorescence antagonist assay; inhibition, % at 4.4 µM; 1.1% of 290,000 active; AID 1861, 2009; in the data active = inhibition above about 16%, passing the limit was not always enough;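 also: cells stimulated with the agonist NPW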
OX1R antag-2 = OX1R (HCRTR1) antagonists, primary screen, fluorescence, CHO/OX1R cells, Fluo-8 calcium, orexin A. 0.43% of 330,000 active. Fluo-8 calcium fluorescence. inhibition, % at 5 µM. AID 434989, 2010;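 active = inhibition above its plate's threshold, mean inhibition of all tested compounds on the plate plus 3 SD, cut at about 37% in these data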
OX1R HTRF confirm = OX1R (HCRTR1) antagonists, confirmation, cell-based, HTRF. shares compounds with OX1R antag-1. OX1R-expressing cells, HTRF antagonist assay. inhibition, % at 6.6 µM. 49% of 1,800 active. AID 492964, 2010; in the data active = inhibition above about 55%;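 also: CHO cells expressing OX1R stimulated with orexin A at about EC80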
CHO-K1 HTRF = signal inhibition in parental CHO-K1 cells, counter-screen for OX1R antagonist project, cell-based, HTRF; shares compounds with OX1R antag-1; AID 493232, 2011; 48% of 1,800 active; HTRF counterscreen; inhibition, % at 6.6 µM; in the data active = inhibition above about 17%
Each line names hits and unclear results; the compound was inactive in the other large screens (follow-up assays come after a bar, where shown).

CCN(c1ccccc1)S(=O)(=O)c1ccc(C(=O)NCC(=O)Nc2ccc(F)c(F)c2F)cc1	none (no result: GPR7 antag)
COCCCn1c(=N)c(C(N)=S)cc2c(=O)n3cccc(C)c3nc21	OX1R antag-1 82 (no result: GPR7 antag) | OX1R HTRF confirm inactive | CHO-K1 HTRF 49
O=C(Cc1cccc2ccccc12)NC(NC(=S)Nc1ccccc1Cl)C(Cl)(Cl)Cl (configuration not stated)	none
CCOC(=O)c1cc2c(=O)n3ccccc3nc2n(CC2CCCO2)c1=NC(=O)/C=C/c1ccccc1 (configuration not stated)	OX1R antag-1 119 | OX1R HTRF confirm inactive | CHO-K1 HTRF 42
Cc1ccc(N(CC(=O)NCCSc2nc3ccccc3s2)S(=O)(=O)c2ccccc2)c(C)c1	none
O=C(COc1cccc(-n2cnnn2)c1)Nc1ccc([N+](=O)[O-])cc1	none
O=C(NCc1ccco1)Nc1ccc2nsnc2c1	OX1R antag-1 96 | OX1R HTRF confirm inactive | CHO-K1 HTRF inactive
CN(C(=O)CSc1nc2ccc([N+](=O)[O-])cc2s1)C1CCS(=O)(=O)C1 (configuration not stated)	OX1R antag-1 83 | OX1R HTRF confirm 70 | CHO-K1 HTRF 40
CCCCNc1cccc2c1S(=O)(=O)N[C@@H](Cc1ccccc1)CO2	none (no result: OX1R antag-1, CHO parental Ca, GPR7 antag, OX1R antag-2)
C[C@@H]1CN([C@@H](C)CO)C(=O)CCCn2cc(nn2)CO[C@H]1CN(C)C(=O)Nc1ccc(-c2cccs2)cc1	none (no result: OX1R antag-1, CHO parental Ca, GPR7 antag, OX1R antag-2)
COc1ccc(OC)c(Nc2nc(N)nc(-c3cc4ccccc4o3)n2)c1	OX1R antag-1 80.0 | OX1R HTRF confirm inactive | CHO-K1 HTRF inactive
O=C(CSc1nnc2ccccn12)NNC(=O)c1ccccc1	none
O=[n+]1c2c(n([O-])c3cc(F)c(F)cc31)CCCC2	OX1R antag-1 129.2 | OX1R HTRF confirm inactive | CHO-K1 HTRF 76.5
O=C(NCCCn1ccnc1)c1ccc(OCC(F)(F)F)cc1	none
COc1cc(-c2cc(-c3ccc(O)cc3)nc(N)c2C#N)ccc1O	none
O=C1CCCc2ccc3ccccc3c21	none (no result: OX1R antag-1, CHO parental Ca, GPR7 antag, OX1R antag-2)
O=C(CSc1ccc([N+](=O)[O-])cc1)c1ccccc1	none (no result: OX1R antag-1, CHO parental Ca, GPR7 antag, OX1R antag-2)
Cc1cccc(C)c1NC(=O)C1(NC(=O)C2CCC(=O)N2)CCCCC1 (configuration not stated)	none
N#Cc1cc2c(=O)n3ccccc3nc2n(CCCn2ccnc2)c1=N	OX1R antag-1 82 | OX1R HTRF confirm inactive | CHO-K1 HTRF 68
O=C(NCCCN1CCOCC1)/C(=C/c1ccc(-c2cccc([N+](=O)[O-])c2)o1)NC(=O)c1ccccc1	none (no result: OX1R antag-1, CHO parental Ca, GPR7 antag, OX1R antag-2)
COc1ccccc1C(=O)NCc1ccc2c(c1)OCO2	none
CCN1C(=O)/C(=C\C=C\c2ccccc2[N+](=O)[O-])SC1=S	none (no result: OX1R antag-1, CHO parental Ca, OX1R antag-2)
CCOC(=O)Cn1nnc(-c2ccccc2)n1	none
NC1=NC(=O)/C(=C\c2ccc(O)c([N+](=O)[O-])c2)S1	OX1R antag-1 90 | OX1R HTRF confirm 69 | CHO-K1 HTRF 58
Cc1ccc(CSCC2Nc3ccc(C(=O)N4CCN(c5cccc(C)c5)C(C)C4)cc3NC2=O)cc1 (configuration not stated)	none (no result: GalR3 antagonist)
CN(C)CCNC(=O)C(=O)NCC1OCCN1S(=O)(=O)c1ccc([N+](=O)[O-])cc1 (configuration not stated)	OX1R antag-1 88.7 | OX1R HTRF confirm inactive | CHO-K1 HTRF 60.1
Cc1ccc(S(=O)(=O)NC(=O)COc2cc(C)ccc2C(C)C)cc1	none
O=C(c1cccc(Cl)c1)N1CCN(c2ccccn2)CC1	none
COc1cc2c(cc1OC)-c1c(OC)c(OC)cc3ccnc(c13)C2=O	OX1R antag-1 80 | OX1R HTRF confirm inactive | CHO-K1 HTRF 26
COC(CNC(=O)c1ccc2nc(-c3cccs3)c(-c3cccs3)nc2c1)OC	OX1R antag-1 84.3 | OX1R HTRF confirm inactive | CHO-K1 HTRF inactive
CN(C(=O)COC(=O)CSc1ccc(C(N)=O)cc1[N+](=O)[O-])C1CCS(=O)(=O)C1 (configuration not stated)	OX1R antag-1 77 (no result: GPR7 antag) | OX1R HTRF confirm inactive | CHO-K1 HTRF 69
COc1ccc(-c2ccc(SCC(=O)N3CC(=O)Nc4ccccc43)nn2)cc1	OX1R antag-1 97.3 | OX1R HTRF confirm inactive | CHO-K1 HTRF inactive
N#CCCn1c2ccccc2c2nc3ccccc3nc21	OX1R antag-1 77.1 | OX1R HTRF confirm 83.5 | CHO-K1 HTRF inactive
CCCNC(=O)c1nnsc1S(=O)c1ccc(Cl)cc1 (configuration not stated)	none (no result: OX1R antag-1, CHO parental Ca, OX1R antag-2)
S=c1[nH]nc2nnc3ccccc3n12	OX1R antag-1 85.3 | OX1R HTRF confirm 88.0 | CHO-K1 HTRF 79.0
Cc1ccc(N2C(=O)c3ccc(C(=O)NCCN4CCOCC4)cc3C2=O)cc1	OX1R antag-1 82.0 | OX1R HTRF confirm inactive | CHO-K1 HTRF 44.4
CC(=O)Oc1ccc(C(=O)O)cc1OC(C)=O	none
O=C(/C=C/c1ccc([N+](=O)[O-])cc1)NCc1cccnc1	OX1R antag-1 104.3 | OX1R HTRF confirm inactive | CHO-K1 HTRF 36.3
CCN(CC)c1ccc([N+](=O)[O-])cc1C(=O)N1CCOCC1	none
CCOC(=O)CN1C=C(c2ccc3ccccc3n2)C(C[N+](=O)[O-])c2ccccc21 (configuration not stated)	OX1R antag-1 117 (no result: GalR3 antagonist) | OX1R HTRF confirm 55 | CHO-K1 HTRF 67
CC(C)(C)N(NC(=O)Nc1ccccc1)C(=O)c1ccccc1	none
CCNc1ccc(C(=O)OCC(=O)N2CCCC2)cc1[N+](=O)[O-]	OX1R antag-1 139.7 | OX1R HTRF confirm inactive | CHO-K1 HTRF 56.3
NS(=O)(=O)c1ccc(CNC(=O)c2cc(-c3ccccn3)nc3ccc(Cl)cc23)cc1	OX1R antag-1 84 | OX1R HTRF confirm 59 | CHO-K1 HTRF inactive
O=C(c1ccc(F)cc1)N1CCN(C(=O)c2ccc([N+](=O)[O-])cc2)CC1	OX1R antag-1 86 | OX1R HTRF confirm inactive | CHO-K1 HTRF 34
COc1ccccc1-c1ncn(Cc2cccc(-c3ccccc3)c2)c1CC(C)C	none (no result: OX1R antag-1, CHO parental Ca, GPR7 antag, OX1R antag-2)
